According to ChEMBL document CHEMBL1806356, “Synthesis, characterization and antimicrobial studies of some new pyrazole incorporated imidazole derivatives” (Eur J Med Chem, 2011):

Key:
Aspergillus niger [1] = assay: Antifungal activity against Aspergillus niger at 1000 ug/ml after 72 hrs by agar diffusion method; type: functional; conditions: read-out: DIZ
Procedure, shortened: (§1)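 Fungal spores were suspended in normal saline (one loopful in 3 mL) and lawned on agar plates. Wells were punched with a sterile cork borer and loaded with test compound in DMSO at the different concentrations. A DMSO solvent control was included. Petri dishes were prepared in triplicate and held at 25 °C for 72 h.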

Bacillus subtilis [2] = assay: Antibacterial activity against Bacillus subtilis assessed as zone of inhibition at 500 ug/ml after 24 hrs by agar diffusion method; type: functional; conditions: read-out: IZ
Procedure, shortened: (§2)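 Well diffusion on Mueller-Hinton agar seeded with 24 h old bacterial cultures. Test compounds were dissolved in DMSO at 1 and 0.5 mg/mL and added to labeled wells. Plates were incubated 24 h at 37 °C. The inhibition zone around each well was measured in mm. Triplicate experiments, standard deviation calculated.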

Candida albicans [3] = assay: Antifungal activity against Candida albicans at 500 ug/ml after 72 hrs by agar diffusion method; type: functional; conditions: read-out: DIZ; procedure, shortened: as §1
Pseudomonas aeruginosa [4] = assay: Antibacterial activity against Pseudomonas aeruginosa ATCC 27853 assessed as zone of inhibition at 500 ug/ml after 24 hrs by agar diffusion method; type: functional; conditions: ATCC 27853, 24 h, read-out: IZ; procedure, shortened: as §2
Bacillus subtilis [5] = assay: Antibacterial activity against Bacillus subtilis assessed as zone of inhibition at 1000 ug/ml after 24 hrs by agar diffusion method; type: functional; conditions: read-out: IZ; procedure, shortened: as §2
Salmonella typhimurium [6] = assay: Antibacterial activity against Salmonella Typhimurium assessed as zone of inhibition at 500 ug/ml after 24 hrs by agar diffusion method; type: functional, Salmonella enterica subsp. enterica serovar Typhimurium; conditions: Salmonella enterica, read-out: IZ; procedure, shortened: as §2
Nannizzia gypsea [7] = assay: Antifungal activity against Microsporum gypseum at 1000 ug/ml after 72 hrs by agar diffusion method; type: functional; conditions: read-out: DIZ; procedure, shortened: as §1
Salmonella typhimurium [8] = assay: Antibacterial activity against Salmonella Typhimurium assessed as zone of inhibition at 1000 ug/ml after 24 hrs by agar diffusion method; type: functional, Salmonella enterica subsp. enterica serovar Typhimurium; conditions: Salmonella enterica, read-out: IZ; procedure, shortened: as §2
Clostridium perfringens [9] = assay: Antibacterial activity against Clostridium perfringens assessed as zone of inhibition at 500 ug/ml after 24 hrs by agar diffusion method; type: functional; conditions: read-out: IZ
Procedure, shortened: (§3)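 Well diffusion on Mueller-Hinton agar seeded with 24 h old cultures. Compounds dissolved in DMSO at 1 and 0.5 mg/mL and added to wells punched with a sterile cork borer, with a DMSO-only control. Plates incubated 24 h at 37 °C. Read-out was the inhibition zone in mm, run in triplicate, standard deviation calculated.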

Aspergillus niger [10] = assay: Antifungal activity against Aspergillus niger at 500 ug/ml after 72 hrs by agar diffusion method; type: functional; conditions: read-out: DIZ; procedure, shortened: as §1
Escherichia coli [11] = assay: Antibacterial activity against Escherichia coli ATCC 25922 assessed as zone of inhibition at 1000 ug/ml after 24 hrs by agar diffusion method; type: functional; conditions: ATCC 25922, 24 h, read-out: IZ; procedure, shortened: as §2
Aspergillus flavus [12] = assay: Antifungal activity against Aspergillus flavus at 500 ug/ml after 72 hrs by agar diffusion method; type: functional; conditions: read-out: DIZ; procedure, shortened: as §1
Clostridium perfringens [13] = assay: Antibacterial activity against Clostridium perfringens assessed as zone of inhibition at 1000 ug/ml after 24 hrs by agar diffusion method; type: functional; conditions: read-out: IZ; procedure, shortened: as §3
Trichophyton rubrum [14] = assay: Antifungal activity against Trichophyton rubrum at 1000 ug/ml after 72 hrs by agar diffusion method; type: functional; conditions: read-out: DIZ; procedure, shortened: as §1
Staphylococcus aureus [15] = assay: Antibacterial activity against Staphylococcus aureus assessed as zone of inhibition at 1000 ug/ml after 24 hrs by agar diffusion method; type: functional; conditions: read-out: IZ; procedure, shortened: as §2
Aspergillus flavus [16] = assay: Antifungal activity against Aspergillus flavus at 1000 ug/ml after 72 hrs by agar diffusion method; type: functional; conditions: read-out: DIZ; procedure, shortened: as §1
Nannizzia gypsea [17] = assay: Antifungal activity against Microsporum gypseum at 500 ug/ml after 72 hrs by agar diffusion method; type: functional; conditions: read-out: DIZ; procedure, shortened: as §1
Escherichia coli [18] = assay: Antibacterial activity against Escherichia coli ATCC 25922 assessed as zone of inhibition at 500 ug/ml after 24 hrs by agar diffusion method; type: functional; conditions: ATCC 25922, 24 h, read-out: IZ; procedure, shortened: as §2
Staphylococcus aureus [19] = assay: Antibacterial activity against Staphylococcus aureus assessed as zone of inhibition at 500 ug/ml after 24 hrs by agar diffusion method; type: functional; conditions: read-out: IZ; procedure, shortened: as §2
Pseudomonas aeruginosa [20] = assay: Antibacterial activity against Pseudomonas aeruginosa ATCC 27853 assessed as zone of inhibition at 1000 ug/ml after 24 hrs by agar diffusion method; type: functional; conditions: ATCC 27853, 24 h, read-out: IZ; procedure, shortened: as §2
Candida albicans [21] = assay: Antifungal activity against Candida albicans at 1000 ug/ml after 72 hrs by agar diffusion method by agar diffusion method; type: functional; conditions: read-out: DIZ; procedure, shortened: as §1
Trichophyton rubrum [22] = assay: Antifungal activity against Trichophyton rubrum at 500 ug/ml after 72 hrs by agar diffusion method; type: functional; conditions: read-out: DIZ; procedure, shortened: as §1

SMILES | zone of inhibition at 1000 µg/mL (Aspergillus niger [1]) [mm] | zone of inhibition at 500 µg/mL (Bacillus subtilis [2]) [mm] | zone of inhibition at 500 µg/mL (Candida albicans [3]) [mm] | zone of inhibition at 500 µg/mL (Pseudomonas aeruginosa [4]) [mm] | zone of inhibition at 1000 µg/mL (Bacillus subtilis [5]) [mm] | zone of inhibition at 500 µg/mL (Salmonella typhimurium [6]) [mm] | zone of inhibition at 1000 µg/mL (Nannizzia gypsea [7]) [mm] | zone of inhibition at 1000 µg/mL (Salmonella typhimurium [8]) [mm] | zone of inhibition at 500 µg/mL (Clostridium perfringens [9]) [mm] | zone of inhibition at 500 µg/mL (Aspergillus niger [10]) [mm] | zone of inhibition at 1000 µg/mL (Escherichia coli [11]) [mm] | zone of inhibition at 500 µg/mL (Aspergillus flavus [12]) [mm] | zone of inhibition at 1000 µg/mL (Clostridium perfringens [13]) [mm] | zone of inhibition at 1000 µg/mL (Trichophyton rubrum [14]) [mm] | zone of inhibition at 1000 µg/mL (Staphylococcus aureus [15]) [mm] | zone of inhibition at 1000 µg/mL (Aspergillus flavus [16]) [mm] | zone of inhibition at 500 µg/mL (Nannizzia gypsea [17]) [mm] | zone of inhibition at 500 µg/mL (Escherichia coli [18]) [mm] | zone of inhibition at 500 µg/mL (Staphylococcus aureus [19]) [mm] | zone of inhibition at 1000 µg/mL (Pseudomonas aeruginosa [20]) [mm] | further results
c1ccc(-c2ccc(-c3n[nH]cc3-c3nc(-c4ccccc4)c(-c4ccccc4)[nH]3)cc2)cc1 | 10 | 2 | 8 | 3 | 3 | 3 | 5 | 4 | 1 | 9 | 3 | 7 | 2 | 9 | 2 | 9 | 4 | 2 | 1 | 4 | zone of inhibition at 1000 µg/mL (Candida albicans [21]): 9 mm; zone of inhibition at 500 µg/mL (Trichophyton rubrum [22]): 8 mm
Clc1cc(-c2n[nH]cc2-c2nc(-c3ccc(Br)cc3)c(-c3ccc(Br)cc3)[nH]2)c(Cl)s1 | 4 | 1 | 5 | 3 | 2 | 1 | 3 | 2 | 4 | 3 | 4 | 3 | 5 | 6 | 3 | 4 | 2 | 3 | 2 | 4 | zone of inhibition at 1000 µg/mL (Candida albicans [21]): 6 mm; zone of inhibition at 500 µg/mL (Trichophyton rubrum [22]): 5 mm
Cc1ccc(-c2n[nH]cc2-c2nc(-c3ccccc3)c(-c3ccccc3)[nH]2)cc1 | 10 | 7 | 9 | 4 | 8 | 5 | 3 | 6 | 5 | 9 | 14 | 9 | 6 | 12 | 7 | 10 | 2 | 8 | 6 | 6 | zone of inhibition at 1000 µg/mL (Candida albicans [21]): 10 mm; zone of inhibition at 500 µg/mL (Trichophyton rubrum [22]): 11 mm
Clc1cc(-c2n[nH]cc2-c2nc(-c3ccccc3)c(-c3ccccc3)[nH]2)c(Cl)s1 | 10 | 3 | 9 | 5 | 4 | 6 | 5 | 7 | 7 | 9 | 6 | 9 | 8 | 10 | 6 | 10 | 4 | 5 | 5 | 6 | zone of inhibition at 1000 µg/mL (Candida albicans [21]): 10 mm; zone of inhibition at 500 µg/mL (Trichophyton rubrum [22]): 9 mm
OC(Cn1cncn1)(Cn1cncn1)c1ccc(F)cc1F [FLUCONAZOLE] | 20 | – | 21 | – | – | – | 15 | – | – | 18 | – | 21 | – | 24 | – | 22 | 14 | – | – | – | zone of inhibition at 1000 µg/mL (Candida albicans [21]): 22 mm; zone of inhibition at 500 µg/mL (Trichophyton rubrum [22]): 22 mm
Clc1ccc(-c2n[nH]cc2-c2nc(-c3ccc(Br)cc3)c(-c3ccc(Br)cc3)[nH]2)c(Cl)c1 | 5 | 4 | 8 | 4 | 5 | 3 | 4 | 4 | 2 | 4 | 5 | 4 | 3 | 10 | 4 | 5 | 3 | 4 | 3 | 5 | zone of inhibition at 1000 µg/mL (Candida albicans [21]): 9 mm; zone of inhibition at 500 µg/mL (Trichophyton rubrum [22]): 9 mm
Brc1ccc(-c2nc(-c3c[nH]nc3-c3ccc(-c4ccccc4)cc3)[nH]c2-c2ccc(Br)cc2)cc1 | 3 | 3 | 2 | 1 | 4 | 2 | 2 | 3 | 1 | 2 | 3 | 3 | 2 | 4 | 2 | 4 | 1 | 2 | 1 | 2 | zone of inhibition at 1000 µg/mL (Candida albicans [21]): 3 mm; zone of inhibition at 500 µg/mL (Trichophyton rubrum [22]): 3 mm
CN[C@@H]1[C@H](O[C@H]2[C@H](O[C@H]3[C@H](O)[C@@H](O)[C@H](N=C(N)N)[C@@H](O)[C@@H]3N=C(N)N)O[C@@H](C)[C@]2(O)C=O)O[C@@H](CO)[C@H](O)[C@H]1O [STREPTOMYCIN] | – | 11 | – | 9 | 21 | 17 | – | 18 | 16 | – | 16 | – | 17 | – | 15 | – | – | 10 | 10 | 13 | –
Cc1ccc(-c2n[nH]cc2-c2nc(-c3ccc(Br)cc3)c(-c3ccc(Br)cc3)[nH]2)cc1 | 3 | 3 | 3 | 1 | 4 | 3 | 2 | 4 | 2 | 2 | 4 | 2 | 3 | 3 | 3 | 3 | 1 | 3 | 2 | 2 | zone of inhibition at 1000 µg/mL (Candida albicans [21]): 4 mm; zone of inhibition at 500 µg/mL (Trichophyton rubrum [22]): 2 mm
